# TRPC4 act: activators of mouse TRPC4 channel, primary screen, Fluo4 calcium, HEK293 TRPC4beta/mu-opioid cells; Short transient receptor potential channel 4 (Mus musculus), Q9QUQ5; Fluo4 calcium fluorescence; stronger effect = higher value; B-score at 10 µM; 310,000 tested, 0.49% active;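 active = B-score above 5 SD of library B-scores, and initial fluorescence ratio not above library mean plus 5 SD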;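 note: positive B-score marks a calcium rise read as TRPC4 activation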
# Target sequence (Q9QUQ5 whole entry, looked up): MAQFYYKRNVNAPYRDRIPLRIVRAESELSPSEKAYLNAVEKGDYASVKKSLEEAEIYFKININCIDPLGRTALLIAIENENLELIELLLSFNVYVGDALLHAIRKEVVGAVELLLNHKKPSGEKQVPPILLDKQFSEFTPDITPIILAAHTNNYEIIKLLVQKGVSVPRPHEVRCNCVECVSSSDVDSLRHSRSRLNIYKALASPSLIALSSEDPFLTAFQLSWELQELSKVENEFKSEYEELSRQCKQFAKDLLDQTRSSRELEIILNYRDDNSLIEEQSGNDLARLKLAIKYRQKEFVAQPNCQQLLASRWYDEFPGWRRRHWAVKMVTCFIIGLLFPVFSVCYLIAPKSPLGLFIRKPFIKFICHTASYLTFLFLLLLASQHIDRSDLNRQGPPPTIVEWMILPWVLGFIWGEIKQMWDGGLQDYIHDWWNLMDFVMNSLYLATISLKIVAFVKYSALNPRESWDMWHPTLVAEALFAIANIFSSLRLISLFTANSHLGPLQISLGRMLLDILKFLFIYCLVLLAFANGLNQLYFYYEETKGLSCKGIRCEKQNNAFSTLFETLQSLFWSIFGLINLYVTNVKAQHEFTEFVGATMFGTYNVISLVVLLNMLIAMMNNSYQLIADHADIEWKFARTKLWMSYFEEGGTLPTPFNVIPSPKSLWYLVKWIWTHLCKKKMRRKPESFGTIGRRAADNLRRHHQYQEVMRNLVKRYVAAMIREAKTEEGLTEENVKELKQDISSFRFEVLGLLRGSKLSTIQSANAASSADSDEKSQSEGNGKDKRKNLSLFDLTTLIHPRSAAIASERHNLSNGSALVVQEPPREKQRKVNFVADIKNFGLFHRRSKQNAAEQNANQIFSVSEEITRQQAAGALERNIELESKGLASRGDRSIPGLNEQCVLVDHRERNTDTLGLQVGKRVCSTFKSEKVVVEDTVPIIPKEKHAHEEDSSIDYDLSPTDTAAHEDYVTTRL
#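 Assay system – TRPC4beta and mu-opioid receptor HEK293 stable cells · Measured by – Fluo4 fluorescence, kinetic · Schedule – dye loading 45 min room temperature, 110 s kinetic read · Read-out – B-scored integrated calcium fluorescence ratio · Controls – buffer and maximal DAMGO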
# TRPC6 activator: mouse TRPC6 channel activators, primary screen, cell-based, HEK293, membrane potential dye; Short transient receptor potential channel 6 (Mus musculus), Q61143; HEK293-TRPC6 membrane potential dye fluorescence; stronger effect = higher value; B-score at 10 µM; 310,000 tested, 0.13% active; AID 2550, 2010;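 active = B-score of the integrated fluorescence ratio above library mean plus 3 SD, and starting fluorescence ratio within library mean plus 5 SD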;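 note: higher score means more depolarization so channel activation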
# TRPC4 PAM: positive allosteric modulators of TRPC4, primary screen, cell-based, mouse TRPC4beta, HEK293 mu-opioid, Fluo-4 calcium; Short transient receptor potential channel 4 (Mus musculus), Q9QUQ5; DAMGO EC20, Fluo-4 Ca2+ flux; stronger effect = higher value; B-score at 10 µM; 310,000 tested, 0.42% active; AID 2227, 2009;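 active = B-score of calcium response area above 5 SD of library B-scores, with initial fluorescence ratio within 5 SD of library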;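 note: B-score of integrated fluorescence ratio over time as area under calcium response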
# TRPC6 inhibitor: mouse TRPC6 channel inhibitors, primary screen, cell-based, HEK293, membrane potential dye; ACh-evoked depolarization; stronger effect = lower value; 310,000 tested, 1.1% active; B-score at 10 µM; Short transient receptor potential channel 6 (Mus musculus), Q61143;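 active = B-score under library mean minus 3 SD, initial fluorescence not abnormally high, positive integrated signal ratio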;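 note: B-score derived from integrated fluorescence ratio over the kinetic read; more negative B-score means stronger inhibition of depolarization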
# TRPC4 inh: inhibitors of mouse TRPC4 channel, primary screen, Fluo4 calcium, HEK293 TRPC4beta/mu-opioid cells | Short transient receptor potential channel 4 (Mus musculus), Q9QUQ5 | DAMGO-evoked Fluo4 calcium flux; stronger effect = lower value | B-score at 10 µM | 300,000 tested, 0.39% active | AID 2247, 2010;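 active = B-score over 3 SD under the library average, no early fluorescence shift, positive overall ratio signal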
#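 Assay system: HEK293 cells with stable TRPC4beta plus mu-opioid receptor expression; Probe or stimulus: DAMGO in two steps, submaximal then maximal; Dosing: single-point compound dosing; Measured by: Fluo4 calcium-dye fluorescence, kinetic read; Read-out basis: B score from integrated Fluo4 fluorescence ratio.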
# TRPC4 sel inh 2: second selectivity test of TRPC6 inhibitors: effect on mouse TRPC4; shares compounds with TRPC6 inhibitor; HEK293 TRPC4/MOR, membrane potential dye fluorescence; channel activated by saturating DAMGO dose; inhibition, % at 10 µM; 920 tested, 42% active; AID 2776;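 active = compounds whose fluorescence signal differed from control wells by over 3 SD, either direction, in both duplicate plates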
# TRPC4 spec: mouse TRPC4 modulation by TRPC6 hits, confirmation, selectivity assay for TRPC6 inhibitor project, cell-based, HEK293 TRPC4/mu-opioid, membrane potential dye; shares compounds with TRPC6 inhibitor; membrane potential fluorescence; activity change, negative = inhibition, % at 10 µM; 920 tested, 61% active; AID 2777, 2010;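 active = rise or fall in signal beyond 3 SD of buffer-only wells in both replicate plates, either sign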;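 note: integrated kinetic ratio of fluorescence range over baseline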
# HEK293 MPD ctr 2-1: nonspecific membrane potential effects, parental HEK293, confirmation, counter-screen for TRPC6 inhibitor project, cell-based, second counter screen | signal change vs control, % at 10 µM | parental HEK293 membrane potential dye fluorescence; maximal acetylcholine challenge after compound addition | 920 tested, 31% active | shares compounds with TRPC6 inhibitor;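 active = membrane potential signal moving either way by over 3 SD of the maximum-effect control, in both duplicate plates, meaning non-specific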
# HEK293 MPD ctr-1: membrane potential modulation in parental HEK293, confirmation, counter-screen for TRPC6 inhibitor project, cell-based | membrane potential signal change, % at 10 µM | parental HEK293 membrane potential dye fluorescence | shares compounds with TRPC6 inhibitor | 920 tested, 60% active;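 active = membrane potential signal shifting up or down by more than 3 SD of buffer-only wells, on both duplicate plates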
# HEK293 MPD ctr-2: parental HEK293 membrane potential modulation, confirmation, counter-screen for TRPC6 modulator project, cell-based; shares compounds with TRPC6 inhibitor; membrane potential dye fluorescence; membrane potential signal change, % at 10 µM; 2,400 tested, 51% active; AID 488924, 2010;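 active = membrane potential signal moves up or down beyond 5 SD from buffer-only wells, on both duplicate plates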
# HEK293 MPD ctr 2-2: second check of TRPC6 modulator effects in parental HEK293 cells | shares compounds with TRPC6 inhibitor | membrane potential dye fluorescence; after compound, maximal acetylcholine stimulation | inhibition, % at 10 µM | 2,400 tested, 14% active | AID 488926;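 active = membrane potential signal drops by more than 5 SD from the mean control signal, in both duplicate plates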;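 note: plate controls were acetylcholine ECmax control wells for no effect and buffer only wells for full effect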
# TRPC4/MOR mod: TRPC4 modulation by TRPC6 hit compounds, confirmation, selectivity assay for TRPC6 modulator project, cell-based, HEK293 TRPC4/mu-opioid, membrane potential dye, mouse; percent change from control (negative = decrease, positive = increase), % at 10 µM; membrane potential fluorescence; 2,400 tested, 69% active; shares compounds with TRPC6 inhibitor;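 active = membrane potential signal moved up or down beyond 5 SD of buffer control wells, in both duplicate plates, actives on both sides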;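 note: plate controls were assay buffer wells for no effect and DAMGO maximal-effect wells for full effect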
# TRPC4/MOR inh 2: mouse TRPC4 off-target activity of TRPC6 modulators, second screen | shares compounds with TRPC6 inhibitor | HEK293 TRPC4/mu-opioid, membrane potential dye fluorescence; stimulated with maximal-effect DAMGO | inhibition, % at 10 µM | 2,400 tested, 55% active;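 active = drop in membrane potential signal beyond 5 SD of the control wells in both duplicate plates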;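 note: TRPC4 counter screen for TRPC6 hits run under conditions tuned for TRPC6 not TRPC4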
# TRPC6 block conf: mouse TRPC6 channel inhibitors, confirmation, HEK293 cells, membrane potential dye, duplicate. 3,300 tested, 43% active. ACh-evoked depolarization. shares compounds with TRPC6 inhibitor. inhibition, % at 10 µM;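 active = fluorescence ratio falls more than 5 SD below the full-stimulation control mean, in both duplicate runs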;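 note: integrated fluorescence ratio of peak minus minimum over baseline after agonist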
# TRPC6 act conf: mouse TRPC6 channel activators, confirmation, HEK293 cells, membrane potential dye, duplicate; AID 488961, 2010; activation, % at 10 µM; 2,800 tested, 11% active; shares compounds with TRPC6 inhibitor; HEK293-TRPC6 membrane potential dye fluorescence, FDSS;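 active = ratio signal rise beyond 5 SD above unstimulated control wells' mean, seen in both duplicate runs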;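 note: plate controls were buffer EC0 wells for no effect and acetylcholine ECmax response for full effect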
# * marks the source's active call; other numbers are inactive results; i = inactive; / = not tested or not shown. Only some compounds are listed: those with a hit (about 2.3% of all), similar ones and a draw of the others.
SMILES,TRPC4 act,TRPC6 activator,TRPC4 PAM,TRPC6 inhibitor,TRPC4 inh,HEK293 MPD ctr-2,HEK293 MPD ctr 2-2,TRPC4/MOR mod,TRPC4/MOR inh 2,TRPC6 block conf,TRPC6 act conf,others
CC(C)=CCCC(C)CN1CCC(n2nccc2NC(=O)c2ccc3c(c2)OCO3)CC1 (stereo not given),i,i,i,-7.3*,i,/,/,/,/,56%*,i,TRPC4 sel inh 2=36%*;TRPC4 spec=6.8%*;HEK293 MPD ctr 2-1=268%*;HEK293 MPD ctr-1=10%*
Cc1ccc(S(=O)(=O)N2CCCCC2)cc1NC(=O)COC(=O)C1=COCCO1,i,i,i,i,i,/,/,/,/,/,/,
N#Cc1c2c(c(NCCCN3CCOCC3)n3c1nc1ccccc13)CCC2,i,i,i,-6*,i,-173%*,70%*,-36%*,52%*,46%*,i,
NN(Cc1ccccc1)C(=S)Nc1ccc(Cl)c(Cl)c1,i,i,i,i,i,/,/,/,/,/,/,
COc1cc(OC)cc(C(=O)Nc2ccc3c(c2)CCCN3C(=O)c2cccs2)c1,i,i,i,i,i,/,/,/,/,/,/,
COC(CNC(=O)c1ccc2c(c1)ncn2-c1ccc(F)cc1F)OC,i,i,i,-5*,i,i,i,40%*,72%*,i,/,
NC(=O)c1nsc(C(=O)N(Cc2cccnc2)C(C(=O)NCc2ccc(F)cc2)c2ccc(F)cc2)c1N (stereo not given),i,i,i,i,i,/,/,/,/,/,/,
CN(C)/C=N/c1sc2c(c1C#N)CCCC2,i,i,i,i,i,/,/,/,/,/,/,
CC(NCC(=O)Nc1cc(S(=O)(=O)N2CCOCC2)ccc1Cl)c1ccc(Cl)cc1Cl (stereo not given),i,i,i,i,i,/,/,/,/,/,/,
COc1cc(/C=C(\C#N)C(=O)c2c[nH]c3ccccc23)cc(OC)c1O,i,24*,i,i,i,256%*,i,72%*,i,i,88%*,
COc1ccc2c(c1)C(C)=CC(C)(C)N2S(=O)(=O)c1ccc(NC(C)=O)cc1,i,14*,i,i,i,i,i,10%*,i,i,i,
N=c1c2c(-c3ccccc3)c(-c3ccccc3)n(Cc3ccco3)c2ncn1CCN1CCOCC1,i,i,i,-9.9*,i,/,/,/,/,i,i,TRPC4 sel inh 2=40%*;TRPC4 spec=3.4%*;HEK293 MPD ctr 2-1=208%*;HEK293 MPD ctr-1=8.2%*
O=S(=O)(c1ccc(Cl)c(NC(=S)N/N=C/c2ccc(O)cc2)c1)N1CCOCC1,i,i,i,-9.1*,i,i,i,i,i,i,i,
COc1ccc(CCN2CC(C(=O)NCc3nc(C)c(C)s3)CCC2=O)cc1 (stereo not given),i,i,i,i,i,/,/,/,/,/,/,
Cc1cc(-c2ccc(C)c(S(=O)(=O)NCC3CCN(Cc4ccccc4F)CC3)c2)on1,i,i,i,-5*,i,i,i,i,76%*,36%*,i,
CCN(CC)CCCNC(=S)N(CCO)Cc1cc2cc3c(cc2[nH]c1=O)OCCO3,i,i,i,i,i,/,/,/,/,/,/,
CCCCN(CCCC)c1cn[nH]c(=O)c1Cl,i,i,i,-6.9*,i,/,/,/,/,i,/,TRPC4 sel inh 2=i;TRPC4 spec=21%*;HEK293 MPD ctr 2-1=i;HEK293 MPD ctr-1=11%*
COC(=O)c1cc2sccc2n1CC(=O)N(C)c1ccccc1,i,i,i,i,i,/,/,/,/,/,/,
CCOC(=O)c1ccc(NC(=O)NCCc2cnc[nH]2)cc1,175*,i,i,-6.8*,i,/,/,/,/,i,i,TRPC4 sel inh 2=69%*;TRPC4 spec=64%*;HEK293 MPD ctr 2-1=i;HEK293 MPD ctr-1=i
COc1cccc(OC)c1OCCNCC1COc2ccccc2O1 (stereo not given),i,i,i,-5.6*,i,144%*,i,27%*,38%*,i,/,
CCCC(O)(CCN1CCOCC1)c1ccc(Br)cc1 (stereo not given),i,i,i,-7.5*,-6*,/,/,/,/,i,i,TRPC4 sel inh 2=76%*;TRPC4 spec=4.2%*;HEK293 MPD ctr 2-1=i;HEK293 MPD ctr-1=3.6%*
CN(C)C(CNC(=O)CCNC(=O)c1ccc(Br)cc1)c1ccco1 (stereo not given),i,i,i,i,i,/,/,/,/,/,/,
CCOc1c2ccoc2nc2c(OC)c(OC)ccc12,i,i,i,-5.4*,i,i,i,i,i,i,/,
Cc1ccn2c(Nc3ccc4c(c3)OCO4)c(-c3ccc(O)cc3)nc2c1,i,i,i,-7.1*,i,/,/,/,/,i,i,TRPC4 sel inh 2=i;TRPC4 spec=-14%*;HEK293 MPD ctr 2-1=i;HEK293 MPD ctr-1=-154%*
CC(C)C(NC(=O)c1ccc(C(C)(C)C)cc1)C(=O)NCCc1ccccn1 (stereo not given),i,i,i,i,i,/,/,/,/,/,/,

# Assay outcomes as filed in PubChem BioAssay.
